High-throughput results from PubChem BioAssay.
MEKK3 PB1 HTS: MEKK3-MEK5 PB1 interaction, increase or decrease; AID 1529; Q99759; bead-based flow cytometry, Alexa488-MEK5 binding to MEKK3; actives lie on both sides; 0 = blocked by unlabeled MEK5, 100 = vehicle; binding response (% of control), % at 10 µM; actives 1.4% (n = 290,000);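 active = binding response more than 3 SD above or below the average of its plate-row segment, actives on both sides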;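 also: Alexa488 bead fluorescence after subtracting the streptavidin-only scavenger bead signal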
Target sequence (Q99759 whole entry, looked up): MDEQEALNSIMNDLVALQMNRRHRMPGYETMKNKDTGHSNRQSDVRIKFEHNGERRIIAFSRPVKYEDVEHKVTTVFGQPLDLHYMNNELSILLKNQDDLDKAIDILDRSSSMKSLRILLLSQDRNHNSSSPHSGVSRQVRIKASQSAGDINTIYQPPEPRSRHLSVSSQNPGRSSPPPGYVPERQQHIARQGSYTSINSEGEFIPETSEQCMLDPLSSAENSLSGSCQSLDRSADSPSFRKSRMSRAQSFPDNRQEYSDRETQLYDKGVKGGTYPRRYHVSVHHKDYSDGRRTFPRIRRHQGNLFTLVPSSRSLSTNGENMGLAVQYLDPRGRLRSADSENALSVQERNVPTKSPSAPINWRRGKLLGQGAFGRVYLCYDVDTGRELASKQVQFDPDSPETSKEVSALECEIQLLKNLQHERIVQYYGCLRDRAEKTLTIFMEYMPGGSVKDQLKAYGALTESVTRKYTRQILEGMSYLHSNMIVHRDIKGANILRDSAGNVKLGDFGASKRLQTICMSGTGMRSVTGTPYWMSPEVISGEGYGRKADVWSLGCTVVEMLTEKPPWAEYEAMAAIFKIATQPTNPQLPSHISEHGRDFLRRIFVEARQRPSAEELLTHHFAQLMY
MEKK2 WT-MEK5: raises or lowers MEK5 binding to wildtype human MEKK2 PB1 domain. Q9Y2U5. bead flow cytometry, Alexa488-MEK5 binding to MEKK2 WT; actives lie on both sides. binding response (% of control), % at 10 µM. actives 1.1% (n = 290,000). AID 1531; in the data active = binding response below about 67% or above about 130%
MEKK2mut PB1 HTS: signal of MEK5 binding to mutant human MEKK2 PB1 domain | bead flow cytometry, Alexa488-MEK5 binding to MEKK2 mutant | percent response, % at 10 µM | AID 1530 | actives 0.35% (n = 290,000); in the data active = percent response above about 24%, passing the limit was not always enough
Hep lipid drop: hepatic lipid droplet formation modulation. inhibition, % at 6.5 µM. actives 0.4% (n = 240,000). AML12 mouse hepatocytes, oleate lipid droplets, BODIPY imaging;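 active = lipid droplet intensity inhibited by at least 50%, with more than 500 cells counted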
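Assay system: AML12 mouse liver cells | Compound: 6.5 µM single-point dosing | Schedule: Overnight exposure | Technique: Fluorescence imaging, 20x objective, two fields per well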
MEKK2wt confirm: raises or lowers MEK5 binding to wildtype human MEKK2, retest; shares compounds with MEKK3 PB1 HTS; binding response (% of control), % at 10 µM; actives 2.4% (n = 5,900); bead flow cytometry, Alexa488-MEK5 binding to MEKK2 WT; actives lie on both sides; in the data active = binding response below about 16% or above about 210%; inactive = in between
MEKK2mut-MEK5: signal of MEK5 binding to mutant human MEKK2, retest; shares compounds with MEKK3 PB1 HTS; percent response, % at 10 µM; AID 1893; bead flow cytometry, Alexa488-MEK5 binding to MEKK2 mutant; actives 2% (n = 5,900); in the data active = percent response mostly above about 71%, no sharp cut-off; inactive = mostly below about 38%;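 also: higher means compound restores mutant binding toward wildtype level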
MEKK3-MEK5 inh: confirmation of inhibitors of MEK5 binding to human MEKK3; bead flow cytometry, Alexa488-MEK5 binding to MEKK3; hits give low values; binding response (% of control), % at 10 µM; shares compounds with MEKK3 PB1 HTS; AID 1894; actives 1.8% (n = 5,900);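 active = binding response below 72% of control, or above a set upper limit, though filed actives all read lower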;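 also: 100% = DMSO only wells and 0% = binding blocked by excess unlabeled MEK5; lower values mean stronger disruption of MEK5 binding to MEKK3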
Hep lipid conf: confirmation of inhibitors of hepatic lipid droplet formation. actives 65% (n = 870). shares compounds with Hep lipid drop. AML12 mouse hepatocytes, BODIPY lipid droplet imaging; droplets induced with 100 µM oleic acid. inhibition, % at 5.2 µM;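 active = inhibition of lipid droplet metric at least 50%, with more than 300 cells in each of four replicates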;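 also: plate controls were DMSO with oleic acid for no effect and 5 µM Triacsin-C for full effect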
AML12 tox img: toxic to AML12 mouse hepatocytes in counter-screen | DAPI nuclear morphology cytotoxicity imaging; hits give high values; cells fed 100 µM oleate overnight | shares compounds with Hep lipid drop | z-score at 5 µM | actives 3% (n = 870); in the data active = z-score above about 6.3;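 also: compound exposure lasted overnight at 37 °C before fixation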
* = called active by the depositor; nt = not tested or not shown; ! = repeats disagree; [ ] = another dose, or the depositor's remark. Only some compounds are listed: those with a hit (about 2.6% of all), similar ones and a draw of the others.

SMILES	MEKK3 PB1 HTS	MEKK2 WT-MEK5	MEKK2mut PB1 HTS	Hep lipid drop	MEKK2wt confirm	MEKK2mut-MEK5	MEKK3-MEK5 inh	others
CCC1C(c2ccccc2)NC(c2ccccc2)CC1(O)c1ccc(F)cc1 (stereo not drawn)	107	152*	43	-21	122	17	108
CC1(c2ccccc2)NCCN2C(=O)CSC21 (stereo not drawn)	102	98	2	8	nt	nt	nt
CC(=O)N1N=C2C3CCN(CC3)C2C1c1ccccc1 (stereo not drawn)	1.0*[inhibitor]	-2.0*[inhibitor]	-21	nt	99	1	104
O=C(Nc1ccc(Cl)cc1)OC1CN2CCC1CC2 (stereo not drawn)	86	93	-8	3	nt	nt	nt
CC(NCc1cccc(Cl)c1Cl)C(O)c1ccccc1 (stereo not drawn)	102	43*[inhibitor]	5	-8	103	2	104
CS(=O)(=O)Nc1ccc(Cc2noc(-c3ccc4[nH]cc(CCN)c4c3)n2)cc1	107	156*!	11	-20	131	11	99
O=c1[nH]c(=O)n(-c2cccc3ccccc23)c(O)c1/C=N/N1CCCCC1c1cccnc1 (stereo not drawn)	134*	106	0	13	102	-2	102
COc1ccc(C2(C#N)CCN(C)CC2)cc1	92	94	-3	7	nt	nt	nt
COc1ccc(-n2c(O)c(C(C)=NCCc3c[nH]c4ccccc34)c(=O)[nH]c2=O)cc1	105	102	5	nt	nt	nt	nt
NCCc1c[nH]c2ccc(F)cc12	98	102	3	nt	nt	nt	nt
Cc1cc(C)cc(NC2=NCCCS2)c1	94	89	-8	2	nt	nt	nt
CCCCn1c(O)c(C(=O)/C=C/c2c[nH]c3ccccc23)c(=O)[nH]c1=O	97	99	-6	3	nt	nt	nt
CCC(C)N1C(=O)/C(=C/c2ccc3c(c2)CCN3CCCCl)C(=O)NC1=S (stereo not drawn)	90	69	9	7	nt	nt	nt
COc1ccc(CNCCc2cccc(F)c2)c2ccccc12	113	151*	16	-65	117	10	103
CCc1ccc(-n2c(O)c(C(C)=O)c(=O)[nH]c2=O)cc1 (tested in a mixture with another compound)	105	103	14	70*	nt	nt	nt	Hep lipid conf=23;AML12 tox img=-1.3
ClCCN1CCN(c2ccnc3cc(Cl)ccc23)CC1	107	154*	20	-3	112	9	104
CCCCCCN1CCN(c2ccc(Cl)cc2)CC1	81	89	-9	-12	nt	nt	nt
COc1cc2c3cc1Oc1cc(ccc1O)C[C@@H]1c4c(cc(OC)c(O)c4Oc4ccc(cc4)C[C@H]3N(C)CC2)CCN1C	107	134*	10	-8	118	8	97
COc1cccc(NP(=O)(Oc2ccccc2Cl)Oc2ccccc2Cl)c1	137*	109	1	-66	101	-7	104
COC(=O)C1=C(c2cc3ccccc3o2)C[C@@H]2CC[C@H]1N2C(=O)NCc1ccco1	111	107	4	nt	nt	nt	nt
CC1(C)C2SCC(=O)N2CCN1CC(=O)NN (stereo not drawn)	128*	122	25	-5	96	-1	97
CC(C)COc1ccc(C2(C#N)CC[N+](C)(C)CC2)cc1	80*[inhibitor]	85	-17	nt	100	2	101
CN1CCc2cc(O)cc3c2[C@H]1Cc1ccc(O)c(O)c1-3	103	111	3	nt	nt	nt	nt
CC1(C)CN=C(Nc2ccc(F)c(F)c2)S1	116	118	14	nt	nt	nt	nt
COc1cc(OC)c(OC)cc1CNCCc1cccc(F)c1	104	103	10	nt	nt	nt	nt
C1=C(c2c[nH]c3ccccc23)CCNC1	107	173*	99*	nt	122	8	105
O=C(Nc1cccc(Cl)c1)OC1CN2CCC1CC2 (stereo not drawn)	110	147*	27	8	125	8	98
COC(=O)C1=C(c2cc3ccccc3o2)C[C@@H]2CC[C@H]1N2C(=O)N1CCC(O)CC1	107	101	4	nt	nt	nt	nt
CC1(C)CN=C(Nc2ccc(F)c(Cl)c2)S1	103	105	1	116*	nt	nt	nt	Hep lipid conf=3;AML12 tox img=-0.0092
Oc1ccc2c3c1OC1C(O)CC[C@@]4(O)[C@@H](C2)N(CC2CCC2)CC[C@]314 (stereo partly drawn)	70	53*![inhibitor]	-1	-9	115	9	108
